PP5 primary – inhibitors of human protein phosphatase 5 (PP5); inhibition, % at 6.7 µM; purified PP5c, OMFP substrate fluorescence; actives 0.18% (n = 320,000); AID 1987; P53041;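 active = inhibition above the campaign's mean inhibition across all tested compounds plus 3 SD, cut at about 9.5% in these data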;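 note: 0% = DMSO only and 100% = 100 µM cantharidin control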
Target sequence (P53041 whole entry, looked up): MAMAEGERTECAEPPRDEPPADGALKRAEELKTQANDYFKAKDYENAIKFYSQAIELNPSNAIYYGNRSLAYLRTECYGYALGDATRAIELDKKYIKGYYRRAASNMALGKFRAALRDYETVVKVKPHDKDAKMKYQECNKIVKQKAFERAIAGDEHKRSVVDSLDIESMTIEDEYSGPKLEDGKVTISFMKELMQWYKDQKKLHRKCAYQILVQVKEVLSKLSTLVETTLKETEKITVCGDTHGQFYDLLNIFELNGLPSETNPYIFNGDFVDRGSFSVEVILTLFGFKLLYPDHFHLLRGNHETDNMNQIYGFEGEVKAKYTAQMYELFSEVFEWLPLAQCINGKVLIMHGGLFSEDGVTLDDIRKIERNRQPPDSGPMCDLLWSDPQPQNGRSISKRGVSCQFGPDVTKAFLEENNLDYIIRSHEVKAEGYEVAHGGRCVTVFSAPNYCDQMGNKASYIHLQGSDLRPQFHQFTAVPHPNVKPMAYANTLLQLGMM
CTSL1 counter – blocks F. hepatica cathepsin L1 in PFM18AAP counter-screen; actives 0.49% (n = 300,000); recombinant F. hepatica cathepsin L1, Z-Leu-Arg-MCA fluorescence; AID 1906; inhibition, % at 5.96 µM;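 active = inhibition above the mean of all tested compounds plus 3 SD, set per screening campaign, cut at about 17% in these data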;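 note: 0% = plate median of test compound wells and 100% = 1 µM Z-Phe-Ala-diazomethylketone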
PP1 inh – PP1-alpha (human) inhibition in PP5 counter-screen; purified PP1alpha, OMFP fluorescence; actives 0.9% (n = 320,000); inhibition, % at 6.7 µM; P62136;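 active = inhibition above the mean inhibition of all tested compounds plus 3 SD, computed separately for each screening campaign, cut at about 15% in these data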
NadD inh – NadD (S. aureus) enzyme inhibition. purified NadD enzyme, colorimetric absorbance read-out. inhibition, % at 20 µM. actives 0.78% (n = 360,000). AID 602399; in the data active = inhibition above about 26%
HCV core dimer – HCV core protein dimerization inhibition | TR-FRET GST/Flag-core106 dimerization, 1536-well | inhibition, % at 5 µM | actives 0.33% (n = 300,000);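 active = inhibition above the mean of all tested compounds plus 3 SD, set per screening campaign, cut at about 45% in these data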
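Test system: GST/Flag-tagged HCV core106 proteins; Medium: KF-containing HEPES buffer, pH 7.45, DTT, CHAPS, BSA; Times: compound-protein-antibody incubation 4 h at 22.5 °C; Detection: TR-FRET 671 and 617 nm emission; Benchmarks: wells lacking GST-core106 and wells with excess unlabelled core106.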
Myeloid diff 2 – compounds promoting myeloid differentiation | ER-HoxA9 myeloid progenitors, lysozyme-GFP differentiation, flow cytometry | calls only at 10 µM | actives 1% (n = 360,000) | AID 624256;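 active = normalized GFP-positive differentiation at or above the plate's own cutoff, the solvent-only control mean plus 3 SD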;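 note: cells exposed to compound for four days before flow analysis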
Myeloid diff – promotes myeloid progenitor differentiation; shares compounds with Myeloid diff 2; ER-HoxA9 myeloid progenitors, GFP/Mac1 double-positive flow; calls only; actives 2% (n = 2,300);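 active = share of green or green-and-red cells above 9 and 9% in run 1 or 4 and 3% in run 2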
GFP autofluor – compound fluorescence in myeloid differentiation counter-screen | shares compounds with Myeloid diff 2 | ER-HoxA9 myeloid progenitors, no estrogen, GFP autofluorescence flow cytometry; vehicle wells 0%, positive control 100% | fluorescence response, % (test concentration not listed) | actives 7.4% (n = 2,300) | AID 651707;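 active = over 5% cells positive for green fluorescent reporter, or over 2% positive for both it and APC stain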;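 note: range taken on the double positive population between DMSO and positive control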
* hit, by the source's call; i = inactive; . = no result shown; + = active, no number. Compounds with a hit are over-represented: about 3.1% of the library has one in this group of screens.

SMILES	PP5 primary	CTSL1 counter	PP1 inh	NadD inh	HCV core dimer	Myeloid diff 2	Myeloid diff	GFP autofluor
CC1CCC(NC(=O)C2CCN(c3c4c(nc5ncnn35)CCC4)CC2)CC1 (stereo not drawn)	-1	-6	-2	-4	-5	i	.	.
COc1cccc2sc(N3CCN(C(=O)c4ccc([N+](=O)[O-])o4)CC3)nc12	-1	3	-4	1	-8	+	i	0
CCc1nonc1NC(=O)COc1ccc(Cl)c(C)c1	-3	-5	-5	3	-12	i	i	0
Cc1ccccc1OCC(=O)OCC(=O)NCc1ccccc1Cl	.	.	.	-3	.	i	.	.
CCN(CC)S(=O)(=O)c1ccc(C(=O)NC(=S)N(CCC#N)Cc2cccnc2)cc1	-1	-2	-3	10	-1	i	.	.
N#C/C(=C\c1ccc2c(c1)OCCO2)C(=O)Nc1nccs1	-2	2	-2	9	12	i	.	.
O=C(NCc1ccc2c(c1)OCO2)c1ccc(Br)cc1	2	-2	-2	3	0	i	.	.
N#C/C(=C\N1CCN(Cc2ccc3c(c2)OCO3)CC1)c1nc2ccccc2s1	1	1	-2	15	10	i	+	0
Cc1ccc2cc(C#N)c(N3CCCN(C(=O)C4CCCO4)CC3)nc2c1C (stereo not drawn)	4	6	-4	0	39	i	i	1
CC(=O)N1CCN(C(=O)COC(=O)c2oc3ccccc3c2C)CC1	1	.	-5	5	.	i	.	.
CC[C@]12c3[nH]c4cc(CCC(=O)N(C)C)ccc4c3CCN1C(=O)[C@@H](CC(=O)NCCC1=CCCCC1)C[C@@H]2C(=O)N1CCN(C(=O)c2ccco2)CC1	.	.	.	2	.	i	.	.
NC(=O)c1oc2ccccc2c1NC(=O)c1ccc(F)cc1	2	-1	-1	-9	3	i	.	.
CCc1cc2c(cc3c(=O)n(CC(=O)N4CCN(C)CC4)ncn32)s1	1	1	-2	-5	-12	i	.	.
CC(C)CC1C(=O)N(Cc2cn(CC3CCCCC3)nn2)CCS(=O)(=O)N1Cc1ccc(-c2ccncc2)cc1 (stereo not drawn)	.	.	.	2	.	i	i	0
COc1ccccc1Nc1c2c(nc3ccccc13)CCC2	0	0	0	-6	4	+	i	1
Cc1ncsc1CCSc1nc2ccccc2c(=O)n1C	4	4	5	0	-1	i	i	0
CCOC(=O)c1c(C)c(C(=O)Nc2cc(OC)ccc2OC)c(C)n1CC	-2	1	-2	-2	3	+	i	1
COC(=O)c1sccc1NC(=O)c1csc(C)c1	2	5	-4	-16	4	+	i	0
CN(Cc1ccccc1)C(=O)c1[nH]cnc1C(=O)NCCCCCNC(=O)OC(C)(C)C	-1	.	-1	3	.	+	i	1
O=C(NC1CC1)C1CCN(Cc2cnn(-c3ccccc3)c2-n2cccc2)CC1	0	-1	4	3	-2	+	i	1
CN(C)CCCNC(=O)c1ccc(-c2cc(O)c3ncccc3c2)cc1	.	.	.	-11	.	i	.	.
O=C(Nc1ccc(-c2ccco2)cc1)C1CCCN(Cc2ccc(CO)o2)C1 (stereo not drawn)	3	-1	3	5	11	i	.	.
O=C(Cc1ccccc1)NCC(=O)OCC(=O)c1ccc(OC(=O)c2ccccc2)cc1	2	-15	-2	-5	0	i	i	0
COc1ccc2cc(C(C)C(=O)O)ccc2c1 (stereo not drawn)	-1	2	-3	-2	6	i	.	.
CCOc1ccc(/C=C(\C#N)C(=O)c2c(C)[nH]c3ccccc23)cc1OC	2	-3	-1	-6	-2	i	.	.
N#Cc1ccsc1NC(=O)C1CC(=O)N(Cc2ccccc2)C1 (stereo not drawn)	-2	-2	-7	-1	6	i	i	0
CCC(=O)Nc1ccc(/C(C)=N\NS(=O)(=O)c2ccc(C)cc2)cc1	1	-1	2	1	7	+	i	0
